STEP block = STEP phosphatase inhibitors, primary screen, biochemical, fluorescence intensity, uHTS; Tyrosine-protein phosphatase non-receptor type 5 (Homo sapiens), P54829; inhibition, % at 20 µM; recombinant STEP, OMFP fluorogenic substrate; AID 588621, 2011; hit rate 0.25% among 360,000;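 active = inhibition at 20 µM, scaled per plate between control wells, above about 37%, limit read from the data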
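Test system: STEP tyrosine phosphatase / Reagent: OMFP at 25 µM / Doses: 20 µM, 1% DMSO / Read-out: percent inhibition scaled to no-enzyme and uninhibited-enzyme controls, plate-pattern corrected / Detection: FITC-channel fluorescence of OMFP product / Medium: Bis-Tris buffer pH 6.0, 2.5 mM DTT, 0.005% Tween 20 / Schedule: 20 min at room temperature, dark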
DSG3 Ab inh = inhibitors of pemphigus antibody binding to DSG3, primary screen, biochemical, bead-based, flow cytometry, scFv-GFP; hit rate 0.48% among 310,000; binding (percent of control), % at 10 µM; Desmoglein-3 (Homo sapiens), P32926; DSG3-coupled beads, scFv-anti-DSG3-GFP binding; active compounds read low; AID 588358, 2011;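 active = binding more than 3 SD below its plate's average and above zero; inconclusive = below that plate limit but binding exactly zero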;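 note: hits lower antibody fragment binding to DSG3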
SUMO1 PPI mod = modulators of SUMO1 protein-protein interactions, primary screen, biochemical, uHTS; AID 602429, 2012; Small ubiquitin-related modifier 1 (Homo sapiens), P63165; hit rate 0.33% among 360,000; inhibition, % at 20 µM; SUMO1 binding to a labelled peptide, TR-FRET, 1 h; in the data active = inhibition above about 37%
Target sequence (P63165 whole entry, looked up): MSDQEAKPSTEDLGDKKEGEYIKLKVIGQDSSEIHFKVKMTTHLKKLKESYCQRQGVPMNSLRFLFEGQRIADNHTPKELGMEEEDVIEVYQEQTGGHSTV
LMPTP inh = LMPTP phosphatase inhibitors, primary screen, biochemical, fluorescence intensity, uHTS | recombinant LMPTP-A, OMFP fluorogenic substrate | inhibition, % at 20 µM | hit rate 0.22% among 360,000;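 active = compounds that cut the enzyme signal by at least half of the control window in the single-dose screen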
Target sequence (P24666 whole entry, looked up): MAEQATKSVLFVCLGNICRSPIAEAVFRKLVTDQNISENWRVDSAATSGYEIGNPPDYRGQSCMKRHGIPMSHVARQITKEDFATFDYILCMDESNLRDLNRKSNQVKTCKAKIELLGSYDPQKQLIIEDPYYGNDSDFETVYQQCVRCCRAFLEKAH
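Assay system: LMPTP-A enzyme. Input: 0.625 nM LMPTP-A final. Probe or stimulus: 400 µM OMFP. Compound dosing: single 20 µM dose. Schedule: 50 min dark incubation at room temperature. Detection: fluorescence intensity of OMFP turnover product. Read-out: percent inhibition versus substrate-only and uninhibited controls. Benchmarks: no-enzyme low control, uninhibited high control.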
Scp1 inh = Scp-1 phosphatase inhibitors, primary screen, biochemical, colorimetric, uHTS; Carboxy-terminal domain RNA polymerase II polypeptide A small phosphatase 1 (Homo …; Recombinant Scp1, phosphopeptide, malachite green phosphate absorbance; inhibition, % at 20 µM; hit rate 0.88% among 340,000; AID 493091, 2011;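 active = inhibition above about 50% at 20 µM, limit read from the data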
Target sequence (Q9GZU7 76-261 limits assumed): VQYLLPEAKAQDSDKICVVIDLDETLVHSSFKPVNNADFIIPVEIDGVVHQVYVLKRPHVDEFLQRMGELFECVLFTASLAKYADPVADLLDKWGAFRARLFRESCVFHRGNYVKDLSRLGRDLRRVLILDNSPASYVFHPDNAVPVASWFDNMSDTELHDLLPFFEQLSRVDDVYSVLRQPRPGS
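assay system = SCP-1 phosphatase catalytic domain, residues 76-261 | buffer or medium = 50 mM Tris acetate pH 5.5, 0.005% Tween-20, 10 mM MgCl2 | incubation = enzyme reaction 45 min at room temperature, colour 5 min, stabilisation 30 min | signal = Phosphate-binding colour reagent, absorbance read at 630 nm | measure = % inhibition at 20 µM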
Each line names hits and unclear results; the compound was inactive in the other large screens. Only some compounds are listed: those with a hit (about 1.7% of all), similar ones and a draw of the others.

CCC(C(=O)NCC1CCCO1)n1nc(C)c2sc3ccccc3c2c1=O (stereo not given)	none (no result: DSG3 Ab inh)
Oc1ccc(NCc2ccccc2OCc2ccccc2)cc1	SUMO1 PPI mod 57
COc1ccc(S(N)(=O)=O)cc1C(=O)NC1CCCc2ccccc21 (stereo not given)	DSG3 Ab inh -38
Cc1c(C)[n+](=O)c(-c2ccc(Br)cc2)c(C)n1[O-]	none
Cc1ccc(-c2cc3c(N=O)c4ccccc4c-3n[nH]2)cc1	none
CCOC(=O)c1cc2c(=O)n3ccccc3nc2n(Cc2ccco2)c1=NC(=O)c1cccnc1	none
Cc1cc(NC(=O)CCCN2C(=O)c3cccc4cccc(c34)C2=O)no1	DSG3 Ab inh 92
Fc1ccc(-[n+]2nc(Nc3ccccc3)sc2-c2c(Cl)cccc2Cl)cc1	none
O=C(CCC(=O)N(CC(=O)NC1CCCCC1)c1ccc(F)cc1)Nc1ccccn1	none
COCCN(C(=O)COC(=O)c1cc2c(s1)CCC2)c1c(N)n(Cc2ccccc2)c(=O)[nH]c1=O	STEP block 96, SUMO1 PPI mod 112, LMPTP inh 72, Scp1 inh 88
O=C(O)c1ccc(S(=O)(=O)/N=C2\C=C(Nc3ccccc3F)C(=O)c3ccccc32)cc1	SUMO1 PPI mod 74.9
COC(=O)c1ccc(C)c(NC(=O)CCCN2C(=O)CN(C)C2=O)c1	none
O=C(CSc1nnc2c(n1)[nH]c1ccc(F)cc12)NC1CC1	none
Nc1ccc(-n2nncc2-c2ccc(Cl)cc2)cc1	none
COc1cc(/C=N/NC(=O)c2cccnc2)ccc1OCC(=O)Nc1ccccc1Cl	SUMO1 PPI mod 86 (no result: DSG3 Ab inh)
COc1ccc(S(=O)(=O)NCc2csc(-c3cccnc3)n2)cc1	SUMO1 PPI mod 43
COc1ccc(-n2ncc3c2CC(C)(C)CC3NC(=O)CCn2nc(C)cc2C)cc1 (stereo not given)	none (no result: DSG3 Ab inh)
CC1CN(c2sc(S(C)(=O)=O)nc2S(=O)(=O)c2ccc(Cl)cc2)CC(C)O1 (stereo not given)	DSG3 Ab inh 75.1
CCCCn1c(SCC2CCCCO2)nc2cc(S(N)(=O)=O)ccc21 (stereo not given)	none
CN(CC(=O)Nc1ccc(Cl)c(C(F)(F)F)c1)C(=O)Cc1ccsc1	none
CN(C)c1ccc(-c2nc3ccccn3c2/N=C/c2ccc(Br)cc2)cc1	STEP block 42
O=C(Cc1cccs1)Nc1ccc(-c2nnn(CC(=O)N3CCOCC3)n2)cc1	Scp1 inh 79 (no result: STEP block, DSG3 Ab inh, SUMO1 PPI mod, LMPTP inh)
CCOc1ccccc1CNC(=O)C1CCCN(c2nnc(C)c3c(C)n(-c4ccccc4)nc23)C1 (stereo not given)	SUMO1 PPI mod 47
O=C(Nc1ccccc1C(F)(F)F)N1CCN(c2ccccn2)CC1	none
COc1cccc(CNC(=O)CCCc2cn(C)c3ccccc23)c1	none
CCN1/C(=C/C=C/c2sc3ccccc3[n+]2CC)Sc2ccccc21	DSG3 Ab inh -10, LMPTP inh 62
CCc1ccc(S(=O)(=O)/N=C2\C=C(NS(=O)(=O)c3ccccc3)C(=O)c3ccccc32)cc1	DSG3 Ab inh 49.3
O=C(CCN1C(=O)/C(=C/c2ccc(F)cc2)SC1=S)NNC(=O)c1cccnc1	DSG3 Ab inh 88
COc1ccc(C(=O)N(CC2CCCO2)C(C(=O)NCCC(C)C)c2ccc(C)cc2)cc1OC (stereo not given)	DSG3 Ab inh 87
C[C@H](CO)N1C[C@H](C)[C@H](CN(C)C(=O)CC2CC2)Oc2cc(Br)ccc2S1(=O)=O	none (no result: Scp1 inh)
C/C(=N\Nc1ccc(C(=O)O)cc1)c1ccc(Br)cc1	Scp1 inh 52
CCOC(=O)c1c(NC(=O)c2ccccc2C(=O)O)sc2c1CCCC2	DSG3 Ab inh 68.0
CCCCN(C)CCCNC(=O)CN1N=C(c2ccc(Cl)cc2)CCC1=O	DSG3 Ab inh 75
CCSc1nc(O)cc(=O)[nH]1	none
CCC(CC)c1nnc(NC(=O)c2ccc3ccccc3n2)s1	DSG3 Ab inh 13
Nc1nn2c(-c3ccccc3)cc(=O)[nH]c2c1N=Nc1ccc(Br)cc1	LMPTP inh 56
CC[C@H](C)[C@H](NC(N)=O)C(=O)NNC(=O)c1ccc(COc2cccc3cccnc23)cc1	none
COc1cccc(Cn2c(N)c(C#N)c3nc4ccccc4nc32)c1OC	SUMO1 PPI mod 40
COc1ccc(N2CC(C(=O)Nc3nnc(SCC(=O)Nc4ccc(NC(C)=O)cc4)s3)CC2=O)cc1 (stereo not given)	DSG3 Ab inh 85 (no result: Scp1 inh)
CC(=O)Nc1ccc(-c2cc(-c3ccccc3)nc(-c3ccccc3)n2)cc1	DSG3 Ab inh -15
CCOC(=O)[C@@H]1[C@H]2COc3ccc(Br)cc3[C@@H]2N2C(=O)N(c3ccc(Cl)cc3)C(=O)[C@]12C	none
CCOc1ccc(N2CC(C(=O)Nc3ccncc3)CC2=O)cc1 (stereo not given)	DSG3 Ab inh 54
Cc1ccc(NS(=O)(=O)c2cc(NC(=O)c3ccc4c(c3)NC(=O)CS4)ccc2C)c(C)c1	none
Cc1cc(N2CCC(C)CC2)nc(SCC(=O)c2ccccc2)n1	none
O=C(CC1C=CCC1)Nc1ccccc1 (stereo not given)	none
Cc1cc(NC(=O)CSC2=NS(=O)(=O)c3cc(F)ccc3N2)no1	none
Cc1nn(Cc2ccc(F)cc2)c2sc(C(=O)Nc3ccccc3N3CCOCC3)cc12	DSG3 Ab inh 86
COCCCNC(=O)/C(C#N)=C1\N=C(NC(=O)c2cccs2)c2ccccc21	none (no result: DSG3 Ab inh)
Cc1cc(NC(=O)CCCN2C(=O)/C(=C/c3cccs3)SC2=S)no1	DSG3 Ab inh 16
O=[N+]([O-])c1ccc(Cl)c(S(=O)(=O)Nc2ccc3cn[nH]c3c2)c1	none (no result: DSG3 Ab inh)
COc1ccc(CCN=C(N)NS(=O)(=O)c2cc(F)ccc2F)cc1	none
N=C1/C(=C\c2ccc(-c3cccc(C(=O)O)c3)o2)C(=O)N=C2SC=C(c3ccccc3)N12	SUMO1 PPI mod 89, LMPTP inh 80, Scp1 inh 72
Cc1cc(N)n(-c2ccc(C)c(C)c2)n1	none
Nc1nonc1-n1nnc(C(=O)N/N=C/c2ccc(OCc3cccc(Cl)c3)cc2)c1CN1CCCCC1	none
Cc1c(-c2ccc(Br)cc2)nc2ccccn12	none
Cc1ccc(N(CC(=O)NC(C)(C)C)C(=O)CNC(=O)c2cccs2)c(C)c1	DSG3 Ab inh 80.6
O=C(Cn1nc(C(=O)O)c2ccccc2c1=O)Nc1ccc(Cl)c(S(=O)(=O)N2CCOCC2)c1	DSG3 Ab inh 69
Cc1ccccc1NC(=O)/C(C#N)=C/c1ccc[nH]1	none
O=C1/C(=C/c2cccs2)SC(=S)N1CC(=O)N1CCCCC1CCO (stereo not given)	none
COc1cccc2sc(Nc3nc(-c4cc5ccccc5oc4=O)cs3)nc12	SUMO1 PPI mod 61

Assay outcomes deposited in PubChem BioAssay by several laboratories.
